Active and inactive are the calls of the source. The rule behind the calls is not given here.
Key:
[1] = system: Human alphaherpesvirus 1; assay: Intraperitoneal administration against herpes simplex virus type-1 (HSV-1) infected mice; type: functional
Procedure, shortened: (§1)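 ICR or CD-1 mice got drug ip in saline as the total daily dose (mg/kg/day). It was split into doses at -40, -28, -20, -3 and +3 h relative to ip inoculation with 5.6×10^4 pfu HSV-1. Mice were followed for 22 days, 15/group. Protection index = (control mortality − treated mortality)/control mortality; >0.25 counted active. Only the lowest protective dose is recorded.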

[2] = system: Semliki Forest virus; assay: Effective dose administered intraperitoneally againist Forest virus infected mice; type: functional, organism-based
Procedure, shortened: (§2)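 Drug was suspended in 0.9% NaCl or in a carboxymethylcellulose/polysorbate 80/benzyl alcohol/NaCl vehicle. Deaths were recorded daily for 6 days, with 24 mice per group. The ED50 is the minimal dose protecting 50% of mice, calculated by probit analysis.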

[3] = system: Semliki Forest virus; assay: Antiviral activity against Forest virus (SFV); type: functional
Procedure, shortened: (§3)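 ICR or CD-1 mice of both sexes got one drug dose by the route in the line (ip, po or sc). The drug was a suspension in 0.9% NaCl or in a CMC/polysorbate 80/benzyl alcohol/NaCl vehicle. […] Deaths were recorded daily for 6 days, 24 mice/group. ED50 is the minimal dose protecting 50% of mice, by probit analysis.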

[4] = system: Semliki Forest virus; assay: Effective dose administered subcutaneously against Forest virus infected mice; type: functional, organism-based; procedure, shortened: as §2
[5] = system: Semliki Forest virus; assay: Effective dose administered perorally against Forest virus infected mice; type: functional, organism-based; procedure, shortened: as §2
[6] = system: Mus musculus; assay: Evaluation for serum interferon response from a single 800 mg/kg intraperitoneal administration in vesicular stomatitis virus on […] cells; Range 10-50 units/mL; type: functional
Procedure, shortened: (§4)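 Mice got a single ip 800 mg/kg dose. Blood was drawn 3, 6, 8 and 12 h later from five mice per group and pooled. Interferon titer was measured by plaque reduction with vesicular stomatitis virus on L929 cells. Titer is the reciprocal serum dilution cutting plaques by 50% versus untreated cultures. Peak response within 24 h was banded: ≥2000, ~500-1000, ~50-500, ~10-50 U/mL.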

[7] = system: Semliki Forest virus; assay: Effective dose administered subcutaneously againist Forest virus infected mice; type: functional; conditions: sc; procedure, shortened: as §3
[8] = system: Semliki Forest virus; assay: Effective dose administered perorally againist Forest virus infected mice; type: functional; conditions: po; procedure, shortened: as §3
[9] = system: Mus musculus; assay: Protection index after intraperitoneal administration (50 mg/kg/day) against herpes simplex virus type-1 (HSV-1) infected mice [protection index=(control mortality-treated mortality)/control mortality]; type: functional; procedure, shortened: as §1
[10] = system: Vesicular stomatitis virus; assay: Evaluation for serum interferon response from a single 800 mg/kg intraperitoneal administration in vesicular stomatitis virus on […] cells.; type: functional; procedure, shortened: as §4
[11] = system: Mus musculus; assay: Protection index after intraperitoneal administration (25 mg/kg/day) against herpes simplex virus type-1 (HSV-1) infected mice [protection index=(control mortality-treated mortality)/control mortality]; type: functional; procedure, shortened: as §1
[12] = system: Mus musculus; assay: The compound was evaluated for the serum interferon response from a single 800 mg/kg intraperitoneal administration in vesicular stomatitis virus on […] cells; range 500-1000 units/mL; type: functional; procedure, shortened: as §4

Compound | Protection index [1] | ED50 [2] | ED50 [3] | ED50 [7] | ED50 [8] | also measured
Nc1nc(O)c(I)c(-c2c(F)cc(F)cc2F)n1 | 0 | inactive | – | – | – | –
COc1ccc(-c2nc(N)nc(O)c2I)cc1 | – | – | > 400 mg/kg | – | – | ED50 [4]: inactive; ED50 [5]: inactive
CCCOc1cccc(-c2nc(N)nc(O)c2I)c1 | 0 | – | 100 mg/kg | – | – | IFN [6]: 10 units/mL
Nc1nc(O)c(Br)c(-c2ccc3ccccc3c2)n1 | – | – | > 400 mg/kg | – | – | ED50 [4]: inactive; ED50 [5]: inactive
Nc1nc(O)c(Br)c(-c2ccc(OCc3ccccc3)cc2)n1 | – | inactive | – | – | – | –
Nc1nc(O)c(Cl)c(-c2ccc(O)cc2)n1 | – | – | > 400 mg/kg | – | – | ED50 [4]: inactive; ED50 [5]: inactive
Nc1nc(O)c(Br)c(-c2ccccc2F)n1 | – | – | 25 mg/kg | 200 mg/kg | > 400 mg/kg | Protection index [9]: 0.69; IFN [10]: 50 units/mL
Nc1nc(O)c(Br)c(-c2cc(Br)c(O)c(Br)c2)n1 | – | inactive | – | – | – | –
Nc1nc(O)c(Cl)c(-c2cccc(F)c2)n1 | – | – | 30 mg/kg | 100 mg/kg | > 400 mg/kg | Protection index [11]: 0.61; IFN [10]: >=2000 ml
Cc1ccccc1-c1nc(N)nc(O)c1Cl | 0.13 | – | 130 mg/kg | 350 mg/kg | > 400 mg/kg | IFN [12]: 500 units/mL
Nc1nc(O)c(I)c(-c2ccc(-c3ccccc3)cc2)n1 | – | inactive | – | – | – | ED50 [4]: inactive; ED50 [5]: inactive
Nc1nc(O)c(I)c(-c2cnccn2)n1 | – | – | 275 mg/kg | > 400 mg/kg | > 400 mg/kg | IFN [12]: 500 units/mL
Nc1nc(O)c(Br)c(-c2cccc(O)c2)n1 | 0 | inactive | – | – | – | –
CCCOc1cccc(-c2nc(N)nc(O)c2Br)c1 | 0.4 | – | 100 mg/kg | > 400 mg/kg | > 400 mg/kg | IFN [6]: 10 units/mL
Nc1nc(O)c(I)c(-c2ccc3ccccc3n2)n1 | – | inactive | – | – | – | ED50 [4]: inactive; ED50 [5]: inactive
COc1cccc(-c2nc(N)nc(O)c2I)c1 | – | – | 40 mg/kg | > 400 mg/kg | > 400 mg/kg | IFN [6]: 10 units/mL; Protection index [9]: 0.54
COc1cccc(-c2nc(N)nc(O)c2Br)c1 | – | – | 10 mg/kg | 55 mg/kg | > 400 mg/kg | Protection index [9]: 0.62; IFN [10]: 50 units/mL
Nc1nc(O)c(I)c(-c2ccc(Cl)cc2)n1 | 0.27 | – | 110 mg/kg | > 400 mg/kg | > 400 mg/kg | IFN [6]: 10 units/mL
Nc1nc(O)c(I)c(-c2ccco2)n1 | 0.28 | – | 135 mg/kg | > 400 mg/kg | > 400 mg/kg | IFN [6]: 10 units/mL
Nc1nc(O)c(Cl)c(-c2cnccn2)n1 | 0.07 | – | 110 mg/kg | > 400 mg/kg | 395 mg/kg | IFN [12]: 500 units/mL
Nc1nc(O)c(I)c(-c2cccc3ccccc23)n1 | 0.18 | – | 70 mg/kg | > 400 mg/kg | > 400 mg/kg | IFN [6]: 10 units/mL
CN(C)c1ccc(-c2nc(N)nc(O)c2Br)cc1 | 0.13 | inactive | – | – | – | ED50 [4]: inactive; ED50 [5]: inactive
Nc1nc(O)c(Br)c(-c2ccccc2O)n1 | – | inactive | – | – | – | –
CC(C)(C)c1ccc(-c2nc(N)nc(O)c2I)cc1 | – | inactive | – | – | – | ED50 [4]: inactive; ED50 [5]: inactive
Nc1nc(O)c(Cl)c(-c2cccc(Cl)c2)n1 | 0.86 | – | 135 mg/kg | > 400 mg/kg | > 400 mg/kg | IFN [10]: 50 units/mL
Nc1nc(O)c(I)c(-c2ccc(F)cc2)n1 | 0.29 | – | 245 mg/kg | 250 mg/kg | 260 mg/kg | IFN [10]: >=2000 ml
Nc1nc(O)c(Cl)c(-c2cccc([N+](=O)[O-])c2)n1 | 0.92 | – | 140 mg/kg | 380 mg/kg | > 400 mg/kg | IFN [10]: 50 units/mL
COc1cccc(-c2nc(N)nc(O)c2Cl)c1OC | – | inactive | – | – | – | –
COc1cccc(-c2nc(N)nc(O)c2Cl)c1 | – | – | 15 mg/kg | 205 mg/kg | > 400 mg/kg | Protection index [9]: 0.92; IFN [10]: 50 units/mL
